Calls of active or inactive are those of the source. The calls are words filed in the database; no cut-off is given here.
Tests used:
[1] = molecular target: T1, Mitogen-activated protein kinase 1 and 3 (ERK2 and ERK1) (Mus musculus) (UniProt P63085+Q63844); experiment: Inhibition of LPS-induced Erk1/2 phosphorylation in mouse RAW264.7 cells at 10 uM after 4 to 6 hrs by Western blot analysis; type: cell-based
Procedure, shortened: (§1)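 Cells were given compound at 10 µM with LPS 500 ng/mL and lysed (Triton X-100 buffer) at 2, 4 and 6 h. Protein was quantified by BCA, run on 10% SDS-PAGE and transferred to PVDF. Blots were probed for total and phosphorylated JNK, ERK1/2, p38, NF-κB p65 and IκBα.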

[2] = molecular target: T2, NF-kappa-B inhibitor alpha (Mus musculus) (UniProt Q9Z1E3); experiment: Inhibition of LPS-induced IkappaBalpha phosphorylation in mouse RAW264.7 cells at 10 uM at 4 hrs by Western blot analysis; type: cell-based; procedure, shortened: as §1
T2 sequence (whole entry): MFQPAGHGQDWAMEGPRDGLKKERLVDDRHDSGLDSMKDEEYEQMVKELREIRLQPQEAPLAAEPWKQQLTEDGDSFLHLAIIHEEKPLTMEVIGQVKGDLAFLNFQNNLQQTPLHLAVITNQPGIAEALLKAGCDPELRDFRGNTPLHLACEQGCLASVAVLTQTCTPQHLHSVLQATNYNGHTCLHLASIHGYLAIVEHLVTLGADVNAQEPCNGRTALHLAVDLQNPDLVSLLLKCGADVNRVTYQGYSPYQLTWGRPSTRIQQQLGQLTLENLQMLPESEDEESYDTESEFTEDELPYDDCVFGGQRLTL

RAW264.7 [3] = experiment: Antiinflammatory activity in mouse RAW264.7 cells assessed as inhibition of LPS-induced IL-6 production at 10 uM after 6 hrs by ELISA (reference value: 1046.1 +/- 111.2 pg/ml); type: functional
Procedure, shortened: (§2)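 RAW264.7 cells (DMEM, 5% FBS, 37 °C, 5% CO2) were exposed to compound at 10 µM plus LPS 500 ng/mL at the same time, with 0.1% DMSO final. Supernatant TNF-α and IL-6 were measured by ELISA at 6, 12 and 24 h.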

RAW264.7 [4] = experiment: Inhibition of LPS-induced JNK phosphorylation in mouse RAW264.7 cells at 10 uM after 4 to 6 hrs by Western blot analysis; type: cell-based; procedure, shortened: as §1
Mus musculus [5] = experiment: Antiinflammatory activity in BALB/c mouse assessed as increase in survival rate at 15 mg/kg, ip QD administered 3 days prior to LPS challenge measured after 19 hrs; type: functional; conditions: route intraperitoneal
Procedure, shortened: (§3)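 Balb/c mice (~20 g), 10 per group, given compound in olive oil at 15 mg/kg i.p. once daily for 3 days, then LPS 20 mg/kg i.p. Cumulative survival was followed after LPS and analysed by Kaplan–Meier against LPS-only mice.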

Mus musculus [6] = experiment: Antiinflammatory activity in BALB/c mouse assessed as decrease in LPS-induced serum IL-6 level at 15 mg/kg, ip QD administered 3 days prior to LPS challenge measured after 3 hrs by ELISA; type: functional, organism-based; set-up: dose 15 mg/kg
Procedure, shortened: (§4)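 Balb/c mice were dosed i.p. at 15 mg/kg daily for 3 days (olive oil vehicle) before LPS 20 mg/kg i.p. Blood was drawn 3 h after LPS, and serum TNF-α and IL-6 were measured by ELISA. n = 6.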

Mus musculus [7] = experiment: Antiinflammatory activity in BALB/c mouse assessed as decrease in LPS-induced serum TNFalpha level at 15 mg/kg, ip QD administered 3 days prior to LPS challenge measured after 3 hrs by ELISA; type: functional, organism-based; set-up: dose 15 mg/kg; procedure, shortened: as §4
RAW264.7 [8] = experiment: Antiinflammatory activity in mouse RAW264.7 cells assessed as inhibition of LPS-induced IL-6 production at 10 uM after 24 hrs by ELISA (reference value: 13412 +/- 1167.6 pg/ml); type: functional; procedure, shortened: as §2
RAW264.7 [9] = experiment: Inhibition of MAPK-mediated NFkappa B subunit p65 phosphorylation in LPS-stimulated mouse RAW264.7 cells at 10 uM after 4 to 6 hrs by Western blot analysis; type: cell-based; procedure, shortened: as §1
[10] = molecular target: T2, NF-kappa-B inhibitor alpha (Mus musculus); experiment: Inhibition of IKappaBalpha degradation in LPS-stimulated mouse RAW264.7 cells at 10 uM by Western blot analysis; type: cell-based; procedure, shortened: as §1
RAW264.7 [11] = experiment: Antiinflammatory activity in mouse RAW264.7 cells assessed as inhibition of LPS-induced TNFalpha production at 10 uM after 24 hrs by ELISA (reference value: 10124 +/- 1137.2 pg/ml); type: functional; procedure, shortened: as §2
[12] = molecular target: T2, NF-kappa-B inhibitor alpha (Mus musculus); experiment: Inhibition of LPS-induced IkappaBalpha phosphorylation in mouse RAW264.7 cells at 10 uM after 4 to 6 hrs by Western blot analysis; type: cell-based; procedure, shortened: as §1
RAW264.7 [13] = experiment: Antiinflammatory activity in mouse RAW264.7 cells assessed as inhibition of LPS-induced IL-6 production at 10 uM after 12 hrs by ELISA (reference value: 2145.1 +/- 368.7 pg/ml); type: functional; procedure, shortened: as §2
RAW264.7 [14] = experiment: Antiinflammatory activity in mouse RAW264.7 cells assessed as inhibition of LPS-induced TNFalpha production at 10 uM after 12 hrs by ELISA (reference value: 4126.8 +/- 282 pg/ml); type: functional; procedure, shortened: as §2
[15] = molecular target: MAP kinase p38 (Mus musculus) (UniProt P47811+O08911+Q9WUI1+Q9Z1B7); experiment: Inhibition of LPS-induced MAPK p38 phosphorylation in mouse RAW264.7 cells at 10 uM after 4 to 6 hrs by Western blot analysis; type: cell-based; procedure, shortened: as §1
RAW264.7 [16] = experiment: Cytotoxicity against mouse RAW264.7 cells after 24 hrs by MTT assay; type: cell-based; conditions: RAW264.7, 24 h
Procedure, shortened: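 Growth of non-LPS RAW264.7 cells was measured by MTT after 24 h with compound: MTT for 4 h, formazan dissolved in DMSO, OD570. Untreated cells were set as 100% viability. IC50 is the concentration giving 50% growth inhibition.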

Mus musculus [17] = experiment: Antiinflammatory activity in BALB/c mouse assessed as increase in survival rate at 15 mg/kg, ip QD administered 3 days prior to LPS challenge measured after 3 hrs (reference value: 10%); type: functional; conditions: route intraperitoneal
RAW264.7 [18] = experiment: Antiinflammatory activity in mouse RAW264.7 cells assessed as inhibition of LPS-induced TNFalpha production at 10 uM after 6 hrs by ELISA (reference value: 2646.1 +/- 499.8 pg/ml); type: functional; procedure, shortened: as §2
[19] = molecular target: Transcription factor p65 (Mus musculus) (UniProt Q04207); experiment: Inhibition of NF-kappaB subunit p65 DNA binding activity in LPS-stimulated mouse RAW264.7 cells at 5 to 20 uM by luciferase reporter gene assay; type: cell-based
Chain of Transcription factor p65 (Mus musculus) (Q04207 whole entry): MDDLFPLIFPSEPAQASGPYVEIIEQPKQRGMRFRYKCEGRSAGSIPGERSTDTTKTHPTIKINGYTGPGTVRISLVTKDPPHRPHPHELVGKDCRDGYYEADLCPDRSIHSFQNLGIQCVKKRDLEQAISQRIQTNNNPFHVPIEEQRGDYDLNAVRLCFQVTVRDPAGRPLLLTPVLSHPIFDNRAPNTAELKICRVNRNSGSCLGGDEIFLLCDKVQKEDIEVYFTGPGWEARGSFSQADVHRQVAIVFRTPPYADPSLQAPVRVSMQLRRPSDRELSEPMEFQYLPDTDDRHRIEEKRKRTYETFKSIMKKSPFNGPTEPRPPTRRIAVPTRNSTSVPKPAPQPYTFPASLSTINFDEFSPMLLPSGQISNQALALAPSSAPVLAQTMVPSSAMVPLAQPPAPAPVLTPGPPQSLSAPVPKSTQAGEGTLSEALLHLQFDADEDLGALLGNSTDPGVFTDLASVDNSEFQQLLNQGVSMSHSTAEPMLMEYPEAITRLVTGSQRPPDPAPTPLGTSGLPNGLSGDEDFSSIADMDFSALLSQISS

[20] = molecular target: Transcription factor p65 (Mus musculus) (UniProt Q04207); experiment: Inhibition of NF-kappaB subunit p65 DNA binding activity in LPS-stimulated mouse RAW264.7 cells at 5 to 20 uM by electrophoretic mobility shift assay; type: cell-based
RAW264.7 [21] = experiment: Antiinflammatory activity in mouse RAW264.7 cells assessed as inhibition of LPS-induced nitric oxide production after 24 hrs by Griess method; type: functional, cell-based; conditions: RAW264.7, 24 h
Procedure, shortened: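 Cells were treated with compound (0.5–100 µM; 0.1% DMSO final) and LPS 500 ng/mL together for 24 h. Nitrite in the medium was read with Griess reagent (10 min, room temperature, dark) at OD540. IC50 comes from three separate experiments, each in triplicate.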

RAW264.7 [22] = experiment: Antiinflammatory activity in mouse RAW264.7 cells assessed as inhibition of LPS-induced TNFalpha production at 10 uM after 6 to 24 hrs by ELISA; type: functional, cell-based; procedure, shortened: as §2
RAW264.7 [23] = experiment: Antiinflammatory activity in mouse RAW264.7 cells assessed as inhibition of LPS-induced IL-6 production at 10 uM after 6 to 24 hrs by ELISA; type: functional, cell-based; procedure, shortened: as §2
[24] = molecular target: T2, NF-kappa-B inhibitor alpha (Mus musculus); experiment: Inhibition of LPS-induced IkappaBalpha phosphorylation in mouse RAW264.7 cells at 10 uM at 6 hrs by Western blot analysis; type: cell-based; procedure, shortened: as §1
[25] = molecular target: Transcription factor p65 (Mus musculus) (UniProt Q04207); experiment: Inhibition of NF-kappaB subunit p65 DNA binding activity in LPS-stimulated mouse RAW264.7 cells at 10 uM after 20 mins by electrophoretic mobility shift assay; type: cell-based
Procedure, shortened: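 Nuclear extract (5 µg) was incubated with a biotin-labelled NF-κB consensus probe for 20 min at room temperature. Complexes were resolved on a 6% native gel in 0.5× TBE at 4 °C, then transferred to nylon and detected by chemiluminescence. Specificity was checked by 100-fold unlabelled competitor and p65 antibody supershift.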

[26] = molecular target: Transcription factor p65 (Mus musculus) (UniProt Q04207); experiment: Inhibition of NF-kappaB subunit p65 DNA binding activity in LPS-stimulated mouse RAW264.7 cells at 20 uM after 24 hrs by luciferase reporter gene assay; type: cell-based
Mus musculus [27] = experiment: Antiinflammatory activity in BALB/c mouse assessed as decrease in LPS-induced mortality at 15 mg/kg, ip QD administered 3 days prior to LPS challenge; type: functional, organism-based; set-up: dose 15 mg/kg; procedure, shortened: as §3
RAW264.7 [28] = experiment: Inhibition of MAPK-mediated NFkappa B subunit p65 phosphorylation in LPS-stimulated mouse RAW264.7 cells at 10 uM at 6 hrs by Western blot analysis; type: cell-based; procedure, shortened: as §1
[29] = molecular target: T1, Mitogen-activated protein kinase 1 and 3 (ERK2 and ERK1) (Mus musculus); experiment: […] of LPS-induced Erk1/2 phosphorylation in mouse RAW264.7 cells at 10 uM after 4 to 6 hrs by Western blot analysis; type: cell-based; procedure, shortened: as §1
[30] = molecular target: T2, NF-kappa-B inhibitor alpha (Mus musculus); experiment: Inhibition of IKappaBalpha degradation in LPS-stimulated mouse RAW264.7 cells at 10 uM at 4 to 6 hrs by Western blot analysis; type: cell-based; procedure, shortened: as §1
[31] = molecular target: Transcription factor p65 (Mus musculus) (UniProt Q04207); experiment: Inhibition of NF-kappaB subunit p65 DNA binding activity in LPS-stimulated mouse RAW264.7 cells at 10 uM after 24 hrs by luciferase reporter gene assay; type: cell-based

T1 sequence (P63085 whole entry, looked up): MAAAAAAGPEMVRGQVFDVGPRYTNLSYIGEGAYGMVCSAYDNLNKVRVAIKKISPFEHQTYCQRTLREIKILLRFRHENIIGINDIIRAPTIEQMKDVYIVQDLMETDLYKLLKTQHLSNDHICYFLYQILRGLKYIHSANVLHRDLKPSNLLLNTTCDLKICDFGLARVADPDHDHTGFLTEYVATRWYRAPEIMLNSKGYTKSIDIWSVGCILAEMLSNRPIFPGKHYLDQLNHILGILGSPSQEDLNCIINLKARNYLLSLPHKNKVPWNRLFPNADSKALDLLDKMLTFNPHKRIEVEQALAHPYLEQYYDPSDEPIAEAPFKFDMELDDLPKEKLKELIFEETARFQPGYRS
T1 sequence (Q63844 whole entry, looked up): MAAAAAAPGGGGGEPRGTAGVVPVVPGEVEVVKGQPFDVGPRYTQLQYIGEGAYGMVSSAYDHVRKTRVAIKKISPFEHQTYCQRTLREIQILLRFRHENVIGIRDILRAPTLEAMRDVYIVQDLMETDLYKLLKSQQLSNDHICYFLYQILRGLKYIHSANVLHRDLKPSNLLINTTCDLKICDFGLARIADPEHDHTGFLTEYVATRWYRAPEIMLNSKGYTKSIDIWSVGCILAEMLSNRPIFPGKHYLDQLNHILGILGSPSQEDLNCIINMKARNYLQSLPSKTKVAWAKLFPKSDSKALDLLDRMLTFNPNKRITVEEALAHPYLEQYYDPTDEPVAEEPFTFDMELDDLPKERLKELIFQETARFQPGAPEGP

SMILES	Activity (RAW264.7 [3])	inhibition (RAW264.7 [4])	Activity (Mus musculus [6])	Activity (Mus musculus [7])	Activity (RAW264.7 [8])	Activity (RAW264.7 [11])	Activity (RAW264.7 [13])	Activity (RAW264.7 [14])	inhibition [15]	IC50 (RAW264.7 [16])	survival at 15 mg/kg (Mus musculus [17])	Activity (RAW264.7 [18])	IC50 (RAW264.7 [21])	other results
CCCCCCCCC(=O)Oc1c(OC)ccc2c1[C@@]13CCN(C)[C@@H](C2)[C@H]1C=C(OC)C(=O)C3	148.5 pg/mL	Active	Active	Active	486.3 pg/mL	9728.9 pg/mL	223.7 pg/mL	4503.8 pg/mL	Active	58.2 µM	30%	2338.5 pg/mL	24.1 µM	inhibition [1]: Active; inhibition [2]: inactive; survival at 15 mg/kg (Mus musculus [5]): 30%; inhibition (RAW264.7 [9]): Active; inhibition [10]: Active; inhibition [12]: Active; inhibition [19]: Active; inhibition [20]: Active
COC1=C[C@@H]2[C@@H]3Cc4ccc(OC)c(O)c4[C@]2(CCN3C)CC1=O [SINOMENINE]										> 200 µM			> 200 µM	inhibition (RAW264.7 [22]): inactive; inhibition (RAW264.7 [23]): inactive
COC1=C[C@@H]2[C@@H]3Cc4ccc(OC)c(OCCCOc5c(OC)ccc6c5[C@@]57CCN(C)[C@@H](C6)[C@H]5C=C(OC)C(=O)C7)c4[C@]2(CCN3C)CC1=O	949.7 pg/mL	inactive	Active	Active	13096.9 pg/mL	8303.2 pg/mL	1667.8 pg/mL	3501.9 pg/mL	inactive	41.1 µM	70%	1817.6 pg/mL	15.2 µM	inhibition [24]: Active; inhibition [25]: inactive; inhibition [26]: Active; Activity (Mus musculus [27]): Active; inhibition (RAW264.7 [28]): Active; Activity [29]: Active; inhibition [30]: Active; inhibition [31]: inactive

Source: ChEMBL document CHEMBL1949609, “Synthesis and biological evaluation of novel sinomenine derivatives as anti-inflammatory agents” (Eur J Med Chem, 2012)
